≈ marks a conversion by molar mass, not a printed value.
Legend:
[1] = system: Human immunodeficiency virus 1; assay: Antiviral activity against R5 tropic Human immunodeficiency virus 1 subtype B-ADA5 infected in human TZM-bl cells assessed as inhibition of virus-induced cytopathic effect after 2 days by luciferase assay; type: functional, organism-based; conditions: Human immunodeficiency virus 1, subtype B-ADA5, TZM-bl, 48 h
Method in brief: (§1)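 TZM-bl cells were seeded at 1 × 10^4 per well and incubated overnight at 37 °C in 5% CO2. Medium was then replaced with HIV-1 stock for 2 h at 37 °C, and compound concentrations giving >50% viability were added. After two days, luciferase activity was read as RLU. EC50 is the mean of two independent assays, each in duplicate. Nevirapine served as positive control.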

[2] = Cytotoxicity in human TZM-bl cells assessed as cell viability after 48 hrs by MTT assay; type: cell-based
Method in brief: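 TZM-bl (JC53BL-13) cells were seeded at 1 × 10^4 per well and incubated overnight at 37 °C in 5% CO2. Medium was replaced with a twofold dilution series of compound for 48 h, and viability was read by MTT absorbance. CC50 (50% cytotoxic concentration) is the mean of three independent assays, each in quadruplicate.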

[3] = Selectivity index, ratio of CC50 for human TZM-bl cells to EC50 for X4 tropic Human immunodeficiency virus 1 subtype B-3B; type: cell-based; conditions: read-out: Ratio CC50/EC50
Method in brief: (§2)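 Selectivity index is CC50/EC50. […] EC50 came from the 2-day luciferase (RLU) readout in HIV-1-infected TZM-bl cells (mean of two assays).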

[4] = Selectivity index, ratio of CC50 for human TZM-bl cells to EC50 for R5 tropic Human immunodeficiency virus 1 subtype B-ADA5; type: toxicity, cell-based; conditions: read-out: Ratio CC50/EC50; method in brief: as §2
[5] = system: Human immunodeficiency virus 1; assay: Antiviral activity against X4 tropic Human immunodeficiency virus 1 subtype D-UG070 infected in human TZM-bl cells assessed as inhibition of virus-induced cytopathic effect after 2 days by luciferase assay; type: functional, organism-based; conditions: Human immunodeficiency virus 1, subtype D-UG070, TZM-bl, 48 h; method in brief: as §1
[6] = system: Human immunodeficiency virus 1; assay: Antiviral activity against R5 tropic Human immunodeficiency virus 1 subtype C-VB59 infected in human TZM-bl cells assessed as inhibition of virus-induced cytopathic effect after 2 days by luciferase assay; type: functional, organism-based; conditions: Human immunodeficiency virus 1, subtype C-VB59, TZM-bl, 48 h; method in brief: as §1
[7] = Selectivity index, ratio of CC50 for human TZM-bl cells to EC50 for X4 tropic Human immunodeficiency virus 1 subtype D-UG070; type: toxicity, cell-based; conditions: read-out: Ratio CC50/EC50; method in brief: as §2
[8] = Selectivity index, ratio of CC50 for human TZM-bl cells to EC50 for R5 tropic Human immunodeficiency virus 1 subtype C-VB59; type: toxicity, cell-based; conditions: read-out: Ratio CC50/EC50; method in brief: as §2
[9] = molecular target: Human immunodeficiency virus type 1 reverse transcriptase (Human immunodeficiency virus 1) (UniProt Q72547); assay: Inhibition of biotin-dNTP labeled HIV-1 reverse transcriptase using ABST as substrate at 100 ug/ml after 1 hr by ELISA
Method in brief: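 ELISA-format RT assay. Template/primer, biotin- and DIG-labelled dNTPs and RT enzyme in lysis buffer were incubated 1 h at 37 °C. The product was captured on streptavidin, detected with anti-DIG-peroxidase and ABTS substrate, and absorbance read at 405 nm. Activity is reported as percent inhibition of RT.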

[10] = system: Human immunodeficiency virus 1; assay: Antiviral activity against X4 tropic Human immunodeficiency virus 1 subtype B-3B infected in human TZM-bl cells assessed as inhibition of virus-induced cytopathic effect after 2 days by luciferase assay; type: functional, organism-based; conditions: 48 h; method in brief: as §1

SMILES | EC50 [1] [µg/mL] | EC50 [5] [µg/mL] | EC50 [6] [µg/mL] | inhibition [9] [%] | EC50 [10] [µg/mL] | CC50 at 48 h [2] [µg/mL] | selectivity ratio [3] | selectivity ratio [4] | selectivity ratio [7] | selectivity ratio [8]
CC(C)(C)c1cc(N2C(=O)CSC2c2c(F)cccc2F)no1 (stereo not drawn) | 2.58 (≈ 7.62 µM) |  |  | 71.5 | 2.97 (≈ 8.78 µM) | 45.9 (≈ 136 µM) | 15.5 | 18 |  | 
Cc1ccnc2c1NC(=O)c1cccnc1N2C1CC1 [NEVIRAPINE] | 0.05 (≈ 0.188 µM) | 0.05 (≈ 0.188 µM) | 0.05 (≈ 0.188 µM) |  | 0.05 (≈ 0.188 µM) | 76.1 (≈ 286 µM) | 1520 | 1520 | 1520 | 1520
Cc1cc(N2C(=O)CSC2c2c(F)cccc2Cl)no1 (stereo not drawn) | 1.06 (≈ 3.39 µM) | 0.75 (≈ 2.4 µM) | 0.68 (≈ 2.17 µM) | 95.5 | 0.67 (≈ 2.14 µM) | 38.5 (≈ 123 µM) | 57.4 | 36.3 | 51.3 | 56.6
Cc1cc(N2C(=O)CSC2c2c(F)cccc2F)no1 (stereo not drawn) | 1.34 (≈ 4.52 µM) | 1.9 (≈ 6.41 µM) | 1.45 (≈ 4.89 µM) | 98.1 | 1.01 (≈ 3.41 µM) | 62.7 (≈ 212 µM) | 62 | 46.8 | 33 | 43.2
Cc1cc(N2C(=O)CSC2c2c(Cl)cccc2Cl)no1 (stereo not drawn) | 0.65 (≈ 1.97 µM) | 0.5 (≈ 1.52 µM) | 0.35 (≈ 1.06 µM) | 75.4 | 0.35 (≈ 1.06 µM) | 40.5 (≈ 123 µM) | 116 | 62.3 | 81 | 116
CC(C)(C)c1cc(N2C(=O)CSC2c2c(Cl)cccc2Cl)no1 (stereo not drawn) | 2.4 (≈ 6.46 µM) | 1.76 (≈ 4.74 µM) | 1.8 (≈ 4.85 µM) | 50.4 | 1.49 (≈ 4.01 µM) | 48.5 (≈ 131 µM) | 32.6 | 20 | 27.5 | 26.9
CC(C)(C)c1cc(N2C(=O)CSC2c2c(F)cccc2Cl)no1 (stereo not drawn) | 3.07 (≈ 8.65 µM) | 1.6 (≈ 4.51 µM) | 2.5 (≈ 7.05 µM) | 51.1 | 1.95 (≈ 5.5 µM) | 40.7 (≈ 115 µM) | 20.8 | 13.2 | 24.4 | 16.2
Cc1cccc(N2C(=O)CSC2c2c(Cl)cncc2Cl)n1 (stereo not drawn) | 1.64 (≈ 4.82 µM) | 3.1 (≈ 9.11 µM) | 1.95 (≈ 5.73 µM) | 84.1 | 0.65 (≈ 1.91 µM) | 45 (≈ 132 µM) | 69.8 | 27.4 | 14.5 | 23.1
CSc1nc(Cl)cc(N2C(=O)CSC2c2c(F)cccc2Cl)n1 (stereo not drawn) | 1.26 (≈ 3.23 µM) | 1.8 (≈ 4.61 µM) | 0.65 (≈ 1.67 µM) | 76.5 | 0.93 (≈ 2.38 µM) | 27 (≈ 69.2 µM) | 29 | 21.4 | 15 | 41.5

Further lines, with some results ahead:

EC50 [1] [µg/mL] | EC50 [5] [µg/mL] | EC50 [6] [µg/mL] | inhibition [9] [%] | EC50 [10] [µg/mL] | SMILES | CC50 at 48 h [2] [µg/mL] | selectivity ratio [3] | selectivity ratio [4] | selectivity ratio [7] | selectivity ratio [8]
2.17 (≈ 5.18 µM) | 8.45 (≈ 20.2 µM) | 6.5 (≈ 15.5 µM) | 76.6 | 6.18 (≈ 14.7 µM) | Cc1nc(N2C(=O)CSC2c2c(Cl)cncc2Cl)ccc1Br (stereo not drawn) | 66.7 (≈ 159 µM) | 10.8 | 30.7 | 7.89 | 10.3
4.8 (≈ 11.1 µM) |  |  | 57.4 | 1.5 (≈ 3.46 µM) | Cc1cc(N2C(=O)CSC2c2c(Cl)cncc2Cl)nc(C)c1Br (stereo not drawn) | 15.6 (≈ 36 µM) | 10.4 | 3.2 |  | 
2.52 (≈ 4.96 µM) |  |  | 75.9 | 6.09 (≈ 12 µM) | Cc1nc(N2C(=O)CSC2c2c(Br)cncc2Br)ccc1Br (stereo not drawn) | 26.9 (≈ 52.9 µM) | 4.4 | 10.7 |  | 
4.11 (≈ 9.58 µM) | 5.55 (≈ 12.9 µM) | 2.24 (≈ 5.22 µM) | 77.6 | 2.22 (≈ 5.17 µM) | Cc1cccc(N2C(=O)CSC2c2c(Br)cncc2Br)n1 (stereo not drawn) | 26.7 (≈ 62.2 µM) | 12 | 6.5 | 4.8 | 11.9
0.31 (≈ 0.875 µM) | 1.55 (≈ 4.38 µM) | 1.1 (≈ 3.11 µM) | 85.3 | 0.8 (≈ 2.26 µM) | Cc1cc(C)nc(N2C(=O)CSC2c2c(Cl)cncc2Cl)c1 (stereo not drawn) | 37.3 (≈ 105 µM) | 46.6 | 120 | 24.1 | 33.9
 |  |  | 62 |  | Cc1cc(N2C(=O)CSC2c2c(Br)cncc2Br)nc(C)c1Br (stereo not drawn) |  |  |  |  | 
0.85 (≈ 1.97 µM) | 0.29 (≈ 0.671 µM) | 0.35 (≈ 0.81 µM) | 60.7 | 1.04 (≈ 2.41 µM) | Cc1cc(N2C(=O)CSC2c2c(Cl)cccc2Cl)nc(C)c1Br (stereo not drawn) | 2.5 (≈ 5.78 µM) | 2.4 | 2.9 | 8.6 | 7.1
0.12 (≈ 0.289 µM) | 0.1 (≈ 0.241 µM) | 0.07 (≈ 0.168 µM) | 91.2 | 0.09 (≈ 0.216 µM) | Cc1cc(N2C(=O)CSC2c2c(F)cccc2Cl)nc(C)c1Br (stereo not drawn) | 40.2 (≈ 96.7 µM) | 447 | 335 | 402 | 574
1.21 (≈ 2.73 µM) | 2.1 (≈ 4.74 µM) | 1.59 (≈ 3.59 µM) | 62.8 | 1.41 (≈ 3.18 µM) | Cc1cc(C)nc(N2C(=O)CSC2c2c(Br)cncc2Br)c1 (stereo not drawn) | 49.8 (≈ 112 µM) | 35.3 | 41.1 | 23.7 | 31.3
